The text below walks through data of ChEMBL document CHEMBL1151773, “Synthesis and biological evaluation of amide derivatives of (5,6-dimethoxy-2,3-dihydro-1H-inden-1-yl)acetic acid as anti-inflammatory agents with reduced gastrointestinal ulcerogenecity” (Eur J Med Chem, 2008).

One data set has as its system Mus musculus. Description: Analgesic activity in Swiss albino mouse assessed as inhibition of acetic acid-induced writhing at 100 mg/kg, po administered 60 mins before acetic acid challenge after 5 to 15 mins relative to control. It counts as functional. A digest of the protocol: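 Female Swiss albino mice, 20±5 g, fasted overnight with free water access, dosed orally; 1 h later injected i.p. with 1% v/v acetic acid at 0.1 ml/10 g. Writhes (full hind-limb extension) counted for 15 min, starting 5 min after injection; only animals giving 20 or more writhes used. % inhibition = 100(1−Wt/Wc) vs control group mean; six animals per group.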

Data set [1] deals with Rattus norvegicus. Description: Antipyretic activity in Wistar rat assessed as change in LPS-induced rectal temperature at 100 mg/kg, po administered 30 mins before LPS challenge after 7 hrs. It counts as functional. The gist of the method:
(§1)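 Adult female Wistar rats, 170±20 g, fasted 24 h, dosed orally at 09:00; 30 min later E. coli 0111:B4 phenol-extracted LPS in apyrogenic saline given i.p. Rectal temperature by telethermometer probe just before and 1–7 h hourly after LPS; temperature index calculated from these readings. n = 6.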

Data set [2] relates to Rattus norvegicus. Description: Antipyretic activity in Wistar rat assessed as change in LPS-induced rectal temperature at 100 mg/kg, po administered 30 mins before LPS challenge after 6 hrs. It counts as functional. The gist of the method: as §1
Data set [3] concerns Rattus norvegicus. Description: Antiinflammatory activity in Wistar rat assessed as inhibition of carrageenan-induced hind paw edema volume at 100 mg/kg, po administered 60 mins before carrageenan challenge after 6 hrs relative to control. It counts as functional.
In data set [4] the test system is Rattus norvegicus. Description: Antiinflammatory activity in Wistar rat assessed as inhibition of carrageenan-induced hind paw edema volume at 100 mg/kg, po administered 60 mins before carrageenan challenge after 1 hr relative to control. It counts as functional.
Data set [5] relates to Rattus norvegicus. Description: Antipyretic activity in Wistar rat assessed as change in LPS-induced rectal temperature at 100 mg/kg, po administered 30 mins before LPS challenge after 5 hrs. It counts as functional. A digest of the protocol:
as §1

Data set [6] has as its system Rattus norvegicus. Description: Gastrointestinal toxicity in Wistar rat assessed as ulcer index at 100 mg/kg, po after 6 hrs. It counts as organism-based. Set-up: dose 100 mg/kg, route oral. As to conditions: in vivo. The gist of the method: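 Female Wistar rats, 175±25 g, fasted 24 h, dosed orally once; sacrificed 6 h later by cervical dislocation. Stomach opened along greater curvature, saline-washed, mucosa inspected with a hand lens. Lesions graded I (edema/hyperemia/petechiae), II (hemorrhagic lesions with small erosions), III (deep ulcers); UI = nI + 2nII + 3nIII. Mean ± SEM, n = 6.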

The subject of data set [7] is Rattus norvegicus. Description: Antipyretic activity in Wistar rat assessed as change in LPS-induced rectal temperature at 100 mg/kg, po administered 30 mins before LPS challenge after 4 hrs. It counts as functional. The gist of the method:
as §1

For data set [8], the system named is Rattus norvegicus. Description: Antipyretic activity in Wistar rat assessed as change in LPS-induced rectal temperature at 100 mg/kg, po administered 30 mins before LPS challenge after 3 hrs. It counts as functional. The gist of the method: as §1
Data set [9] concerns Rattus norvegicus. Description: Antipyretic activity in Wistar rat assessed as change in LPS-induced rectal temperature at 100 mg/kg, po administered 30 mins before LPS challenge after 2 hrs. It counts as functional. The gist of the method: as §1
The test system of data set [10] is Rattus norvegicus. Description: Antiinflammatory activity in Wistar rat assessed as inhibition of carrageenan-induced hind paw edema volume at 100 mg/kg, po administered 60 mins before carrageenan challenge after 4 hrs relative to control. It counts as functional.
The test system of data set [11] is Rattus norvegicus. Description: Antiinflammatory activity in Wistar rat assessed as inhibition of carrageenan-induced hind paw edema volume at 100 mg/kg, po administered 60 mins before carrageenan challenge after 3 hrs relative to control. It counts as functional.
The subject of data set [12] is Rattus norvegicus. Description: Antiinflammatory activity in Wistar rat assessed as inhibition of carrageenan-induced hind paw edema volume at 100 mg/kg, po administered 60 mins before carrageenan challenge after 24 hrs relative to control. It counts as functional.
Data set [13] concerns Rattus norvegicus. Description: Antipyretic activity in Wistar rat assessed as change in LPS-induced rectal temperature at 100 mg/kg, po administered 30 mins before LPS challenge after 1 hr. It counts as functional. A digest of the protocol: as §1
The test system of data set [14] is Rattus norvegicus. Description: Antiinflammatory activity in Wistar rat assessed as inhibition of carrageenan-induced hind paw edema volume at 100 mg/kg, po administered 60 mins before carrageenan challenge after 2 hrs relative to control. It counts as functional.
For data set [15], the system named is Rattus norvegicus. Description: Antiarthritic activity in Albino rat assessed as inhibition of Freund's complete adjuvant-induced paw volume at 100 mg/kg, po administered for 14 days daily once starting a day before adjuvant challenge measured on day 3. It counts as functional. A digest of the protocol:
(§2)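 Female albino rats, 160±10 g, six per group, dosed orally once daily for 14 days starting the day before 0.1 ml Freund's complete adjuvant into the right hind paw subplantar surface. Both hind paw volumes, measured up to a mark at the lateral malleolus, taken before and daily after adjuvant.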

In data set [16] the test system is Rattus norvegicus. Description: Antiarthritic activity in Albino rat assessed as inhibition of Freund's complete adjuvant-induced paw volume at 100 mg/kg, po administered for 14 days daily once starting a day before adjuvant challenge measured on day 8. It counts as functional. The gist of the method: as §2
Data set [17] relates to Rattus norvegicus. Description: Antiarthritic activity in Albino rat assessed as inhibition of Freund's complete adjuvant-induced paw volume at 100 mg/kg, po administered for 14 days daily once starting a day before adjuvant challenge measured on day 13. It counts as functional. The gist of the method:
as §2

The test system of data set [18] is Rattus norvegicus. Description: Antiarthritic activity in Freund's complete adjuvant challenged Albino rat model assessed as change in body weight at 100 mg/kg, po administered for 14 days daily once starting a day before adjuvant challenge. It counts as functional. Conditions: 336 h, read-out: INH.
Data set [19] has as its system Rattus norvegicus. Description: Toxicity in Wistar rat assessed as mortality at up to 1000 mg/kg, po after 24 hrs. It counts as organism-based. Set-up: dose 1000 mg/kg, route oral. As to conditions: in vivo.
The test system of data set [20] is Rattus norvegicus. Description: Antiinflammatory activity in po dosed Wistar rat assessed as inhibition of carrageenan-induced hind paw edema volume administered 60 mins before carrageenan challenge. It counts as functional.
For data set [21], the system named is Rattus norvegicus. Description: Gastrointestinal toxicity in Wistar rat assessed as ulcer index at 100 mg/kg, po after 14 days. It counts as organism-based. Set-up: dose 100 mg/kg, route oral. As to conditions: in vivo, 336 h. The gist of the method:
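Gastric mucosa examined for ulceration at post-mortem of female albino rats sacrificed at the end of the 14-day once-daily oral dosing in the Freund's adjuvant arthritis study; ulcer index scored per animal. Mean ± SEM, n = 6.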

In data set [22] the test system is Rattus norvegicus. Description: Antiinflammatory activity in […] 50 mg/kg, ip pretreated Wistar rat assessed as inhibition of carrageenan-induced hind paw edema volume at 100 mg/kg, po administered 60 mins before carrageenan challenge measured after 4 hrs. It counts as functional. The gist of the method: (§3)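 Rats pretreated with SKF-525A 50 mg/kg i.p.; 1 h later oral dose at 100 mg/kg. 1 h after dosing, 0.1 ml of 1% carrageenan given subplantar into the right hind paw.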

For data set [23], the system named is Rattus norvegicus. Description: Antiinflammatory activity in […] 50 mg/kg, ip pretreated Wistar rat assessed as inhibition carrageenan-induced hind paw edema volume at 100 mg/kg, po administered 60 mins before carrageenan challenge measured after 2 hrs. It counts as functional. The gist of the method: as §3
Data set [24] relates to Rattus norvegicus. Description: Antiinflammatory activity in […] 50 mg/kg, ip pretreated Wistar rat assessed as inhibition of carrageenan-induced hind paw edema volume at 100 mg/kg, po administered 60 mins before carrageenan challenge measured after 3 hrs. It counts as functional. The gist of the method:
as §3

Data set [25] relates to Rattus norvegicus. Description: Antiinflammatory activity in […] 50 mg/kg, ip pretreated Wistar rat assessed as inhibition of carrageenan-induced hind paw edema volume at 100 mg/kg, po administered 60 mins before carrageenan challenge measured after 24 hrs. It counts as functional. The gist of the method: as §3
The test system of data set [26] is Rattus norvegicus. Description: Antiinflammatory activity in […] 50 mg/kg, ip pretreated Wistar rat assessed as inhibition of carrageenan-induced hind paw edema volume at 100 mg/kg, po administered 60 mins before carrageenan challenge measured after 6 hrs. It counts as functional. The gist of the method: as §3
Data set [27] has as its system Rattus norvegicus. Description: Antiinflammatory activity in […] 50 mg/kg, ip pretreated Wistar rat assessed as inhibition carrageenan-induced hind paw edema volume at 100 mg/kg, po administered 60 mins before carrageenan challenge measured after 1 hr. It counts as functional. A digest of the protocol:
as §3

Each structure is given as a SMILES string.

As to `COc1cc2c(cc1OC)C(CC(=O)NC(C)C)CC2` (centres undefined), the inhibition in vivo at 100 mg/kg in the data set on Mus musculus was determined as 29.3%; in the data set with Rattus norvegicus [3], 37%; in the data set on Rattus norvegicus [4] it was 31.2%; in the data set with Rattus norvegicus [10], 39.1%; in the data set with Rattus norvegicus [11], 30.4%; in the data set with Rattus norvegicus [12], 30%. Besides, the inhibition in vivo at 100 mg/kg with Rattus norvegicus [14] turned out to be 37%. Besides, the Activity is 0.59 °C in the data set on Rattus norvegicus [1]; 0.55 °C in the data set on Rattus norvegicus [2]; 0.43 °C with Rattus norvegicus [5]; 0.19 °C in the data set with Rattus norvegicus [7]; -0.39 °C in the data set with Rattus norvegicus [8]; -1.51 °C in the data set with Rattus norvegicus [9]. The Activity in the data set with Rattus norvegicus [13] is -0.41 °C. In the data set on Rattus norvegicus [6], the UI is given as 0.
In the case of `COc1cc2c(cc1OC)C(CC(=O)N1CCNCC1)CC2` (centres undefined), the inhibition in vivo at 100 mg/kg was 68.8% in the data set on Mus musculus; 35.3% in the data set with Rattus norvegicus [15]; 28.8% with Rattus norvegicus [16]; 33.3% in the data set on Rattus norvegicus [3]; 62.5% in the data set on Rattus norvegicus [4]; 2.35% in the data set on Rattus norvegicus [17]. For the same molecule, the inhibition in vivo at 100 mg/kg amounted to 40.6% with Rattus norvegicus [10]; 42% with Rattus norvegicus [11]; 3.11 g with Rattus norvegicus [18]; 65% with Rattus norvegicus [12]; 44% with Rattus norvegicus [14]. Moreover, the Activity with Rattus norvegicus [1] was 0.16 °C; in the data set on Rattus norvegicus [2], 0.19 °C; with Rattus norvegicus [5] it was 0.11 °C; with Rattus norvegicus [7], -0.18 °C; with Rattus norvegicus [8], -0.85 °C; in the data set on Rattus norvegicus [9], -1.23 °C. Further, the Activity in the data set with Rattus norvegicus [13] is -0.45 °C. In the data set with Rattus norvegicus [6], the UI came to 0.
For `COc1cc2c(cc1OC)C(CC(=O)NC1CCCCC1)CC2` (centres undefined), the inhibition in vivo at 100 mg/kg came out at 44.7% with Mus musculus; 29% with Rattus norvegicus [15]; 31.8% with Rattus norvegicus [16]; 48.1% in the data set on Rattus norvegicus [3]; 50% in the data set with Rattus norvegicus [4]; 33.3% in the data set on Rattus norvegicus [17]. For the same molecule, the inhibition in vivo at 100 mg/kg with Rattus norvegicus [10] stood at 50%; in the data set with Rattus norvegicus [11] it was 49.3%; in the data set with Rattus norvegicus [18] it was 6.84 g; in the data set with Rattus norvegicus [12], 53.3%; in the data set on Rattus norvegicus [14] it was 56%. For the same molecule, the Activity in the data set with Rattus norvegicus [1] is 0.43 °C; in the data set on Rattus norvegicus [2], 0.45 °C; in the data set with Rattus norvegicus [19] it was “Non-toxic”; in the data set on Rattus norvegicus [5], 0.51 °C; in the data set on Rattus norvegicus [7] it was 0.05 °C; in the data set with Rattus norvegicus [8] it was -0.67 °C. Further, the Activity with Rattus norvegicus [9] was -1.26 °C; in the data set with Rattus norvegicus [13] it was -0.33 °C. The ED30 with Rattus norvegicus [20] amounted to 20 mg/kg. Besides, the UI in the data set with Rattus norvegicus [6] and with Rattus norvegicus [21] was 0 each time.
Turning to `CCCCCCNC(=O)CC1CCc2cc(OC)c(OC)cc21` (centres undefined), the inhibition in vivo at 100 mg/kg in the data set with Mus musculus worked out at 82.2%; in the data set on Rattus norvegicus [15], 31.2%; in the data set on Rattus norvegicus [16] it was 28.8%; in the data set on Rattus norvegicus [3], 39.8%; in the data set on Rattus norvegicus [4], 46.9%; with Rattus norvegicus [17], 39.4%. Further, the inhibition in vivo at 100 mg/kg in the data set with Rattus norvegicus [10] came to 39.1%; in the data set with Rattus norvegicus [11] it was 40.6%; in the data set on Rattus norvegicus [18], 7.64 g; in the data set with Rattus norvegicus [12] it was 43.3%; in the data set on Rattus norvegicus [14] it was 31%. The Activity in the data set on Rattus norvegicus [1] is 0.54 °C; in the data set with Rattus norvegicus [2], 0.53 °C; with Rattus norvegicus [19], “Non-toxic”; in the data set with Rattus norvegicus [5], 0.38 °C; in the data set on Rattus norvegicus [7], 0.11 °C; in the data set on Rattus norvegicus [8], -0.23 °C. The Activity with Rattus norvegicus [9] is -0.94 °C; in the data set with Rattus norvegicus [13], -0.56 °C. Moreover, the ED30 with Rattus norvegicus [20] was determined as 24 mg/kg. Besides, the “inhibition (INH)” value with Rattus norvegicus [22] was found to be 38.6%; with Rattus norvegicus [23] it was 36.58%; in the data set with Rattus norvegicus [24] it was 43.08%; in the data set on Rattus norvegicus [25], 45.45%; in the data set with Rattus norvegicus [26], 40.42%; in the data set on Rattus norvegicus [27], 52.38%. The UI in the data set with Rattus norvegicus [6] and in the data set with Rattus norvegicus [21] was 0 each time.
